Active and inactive are the calls of the source.
Tests used:
[1] = biological target: Cytochrome P450 2D6 (Homo sapiens, UniProt P10635); assay: Inhibition of CYP2D6; assay type: ADME
Summary of the method: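 CYP inhibition was tested in human liver microsomes with relevant probe substrates.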

[2] = biological target: T1, Fatty-acid amide hydrolase 1 (Homo sapiens, UniProt O00519); assay: Inhibition of His-tagged human FAAH N-terminal transmembrane-deleted truncated form expressed in Escherichia coli preincubated for 60 mins before oleamide substrate addition
T1 sequence (O00519 whole entry): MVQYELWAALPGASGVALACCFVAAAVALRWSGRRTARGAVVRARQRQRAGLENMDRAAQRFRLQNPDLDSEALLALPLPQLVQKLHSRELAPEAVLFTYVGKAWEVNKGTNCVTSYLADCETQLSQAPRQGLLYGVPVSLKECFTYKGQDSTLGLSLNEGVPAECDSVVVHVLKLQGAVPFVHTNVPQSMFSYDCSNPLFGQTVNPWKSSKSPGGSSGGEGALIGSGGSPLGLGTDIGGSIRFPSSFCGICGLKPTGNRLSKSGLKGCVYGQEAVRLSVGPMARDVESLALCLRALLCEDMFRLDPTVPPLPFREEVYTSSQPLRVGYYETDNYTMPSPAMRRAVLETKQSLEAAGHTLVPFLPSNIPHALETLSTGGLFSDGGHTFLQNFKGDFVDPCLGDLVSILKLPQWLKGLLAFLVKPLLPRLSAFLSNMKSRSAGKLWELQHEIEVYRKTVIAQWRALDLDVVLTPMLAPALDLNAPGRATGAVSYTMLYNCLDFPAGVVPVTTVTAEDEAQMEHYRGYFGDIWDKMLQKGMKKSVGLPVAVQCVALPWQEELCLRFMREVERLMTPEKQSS
Summary of the method: (§1)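 IC50 was determined after a 60 min preincubation of inhibitor with human or rat FAAH.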

[3] = biological target: T2, Fatty-acid amide hydrolase 1 (Rattus norvegicus, UniProt P97612); assay: Irreversible inhibition of His-tagged rat FAAH N-terminal transmembrane-deleted truncated form expressed in Escherichia coli preincubated for 60 mins before oleamide substrate addition; summary of the method: as §1
T2 sequence (P97612 whole entry): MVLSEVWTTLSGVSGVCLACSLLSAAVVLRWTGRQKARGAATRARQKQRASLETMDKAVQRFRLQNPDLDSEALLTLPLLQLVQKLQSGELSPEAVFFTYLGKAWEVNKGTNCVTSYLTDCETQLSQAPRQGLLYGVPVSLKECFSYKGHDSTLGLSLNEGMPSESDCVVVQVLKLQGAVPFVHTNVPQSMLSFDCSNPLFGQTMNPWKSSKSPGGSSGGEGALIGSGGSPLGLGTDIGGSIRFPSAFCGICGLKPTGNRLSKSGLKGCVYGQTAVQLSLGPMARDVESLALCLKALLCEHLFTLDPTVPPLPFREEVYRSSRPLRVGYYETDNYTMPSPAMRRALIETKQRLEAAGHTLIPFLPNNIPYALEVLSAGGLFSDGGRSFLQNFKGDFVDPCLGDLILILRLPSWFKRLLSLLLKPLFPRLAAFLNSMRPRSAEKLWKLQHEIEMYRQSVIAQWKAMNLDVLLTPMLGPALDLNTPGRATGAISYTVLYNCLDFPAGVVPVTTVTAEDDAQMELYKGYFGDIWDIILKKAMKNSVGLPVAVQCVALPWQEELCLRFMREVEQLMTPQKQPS

[4] = biological target: T3, Fatty-acid amide hydrolase 1 (Mus musculus) (UniProt O08914); assay: Inhibition of FAAH in mouse brain membrane proteomes at 10 uM by competitive activity based protein profiling; assay type: cell membranes
T3 sequence (whole entry): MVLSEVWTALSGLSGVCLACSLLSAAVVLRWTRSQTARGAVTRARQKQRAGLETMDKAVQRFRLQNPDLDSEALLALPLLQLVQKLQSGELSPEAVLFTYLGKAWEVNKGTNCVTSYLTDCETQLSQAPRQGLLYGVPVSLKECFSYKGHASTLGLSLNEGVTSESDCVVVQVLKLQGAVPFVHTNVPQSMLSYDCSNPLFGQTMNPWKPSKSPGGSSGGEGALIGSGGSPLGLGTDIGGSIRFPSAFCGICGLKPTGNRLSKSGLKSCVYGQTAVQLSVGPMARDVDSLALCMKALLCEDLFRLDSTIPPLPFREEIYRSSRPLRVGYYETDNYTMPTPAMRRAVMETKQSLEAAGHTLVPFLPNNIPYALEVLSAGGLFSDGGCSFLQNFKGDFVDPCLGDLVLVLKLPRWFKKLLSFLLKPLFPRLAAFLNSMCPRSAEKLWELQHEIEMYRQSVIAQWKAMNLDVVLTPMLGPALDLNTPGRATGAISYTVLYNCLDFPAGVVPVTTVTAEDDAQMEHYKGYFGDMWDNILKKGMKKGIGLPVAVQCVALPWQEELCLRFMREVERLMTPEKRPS
Summary of the method: (§2)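 Competitive activity-based protein profiling used human and mouse brain membrane and soluble liver proteomes. Each was treated with compound at 10 or 100 μM or with DMSO, then labelled with FP-rhodamine. Serine hydrolases were resolved on fluorescent gels. Enzymes with reduced labelling intensity in the presence of inhibitor were scored as targets.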

[5] = biological target: T3, Fatty-acid amide hydrolase 1 (Mus musculus); assay: Inhibition of FAAH in mouse brain membrane proteomes at 100 uM by competitive activity based protein profiling; assay type: cell membranes; summary of the method: as §2
[6] = species on record: Mus musculus; assay: Inhibition of fluorophosphonate-reactive serine proteases in mouse liver soluble proteomes at 100 uM by competitive activity based protein profiling; summary of the method: as §2
[7] = species on record: Homo sapiens; assay: Inhibition of fluorophosphonate-reactive serine proteases in human liver soluble proteomes at 100 uM by competitive activity based protein profiling; summary of the method: as §2
[8] = Cmax in rat at 1 mg/kg, po; assay type: ADME, organism-based; design: dose 1 mg/kg, route oral; conditions: in vivo
Summary of the method: (§3)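 Plasma pharmacokinetics used 1 mg/kg in rat and 0.5 mg/kg in dog, given iv and po. The iv formulation was 5% dimethylacetamide/95% (40% SBE-cyclodextrin in water). Oral dosing was a methylcellulose suspension of crystalline material.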

[9] = Tmax in rat at 1 mg/kg, iv or 1 mg/kg, po; assay type: ADME, organism-based; conditions: in vivo; summary of the method: as §3
[10] = Clearance in rat at 1 mg/kg, iv or 1 mg/kg, po; assay type: ADME, organism-based; conditions: in vivo; summary of the method: as §3
[11] = Volume of distribution at steady state in rat at 1 mg/kg, iv or 1 mg/kg, po; assay type: ADME, organism-based; conditions: in vivo, read-out: Vdss; summary of the method: as §3
[12] = Half life in rat at 1 mg/kg, iv; assay type: ADME, organism-based; design: dose 1 mg/kg, route intravenous; conditions: in vivo; summary of the method: as §3
[13] = Oral bioavailability in rat at 1 mg/kg; assay type: ADME, organism-based; conditions: in vivo; summary of the method: as §3
[14] = Cmax in dog at 0.5 mg/kg, po; assay type: ADME, organism-based, Canis lupus familiaris; design: dose 0.5 mg/kg, route oral; conditions: in vivo; summary of the method: as §3
[15] = Tmax in dog at 0.5 mg/kg, iv or 0.5 mg/kg, po; assay type: ADME, organism-based, Canis lupus familiaris; conditions: in vivo; summary of the method: as §3
[16] = Clearance in dog at 0.5 mg/kg, iv or 0.5 mg/kg, po; assay type: ADME, organism-based, Canis lupus familiaris; conditions: in vivo; summary of the method: as §3
[17] = Volume of distribution at steady state in dog at 0.5 mg/kg, iv or 0.5 mg/kg, po; assay type: ADME, organism-based, Canis lupus familiaris; conditions: in vivo, read-out: Vdss; summary of the method: as §3
[18] = Half life in dog at 0.5 mg/kg, iv; assay type: ADME, organism-based, Canis lupus familiaris; design: dose 0.5 mg/kg, route intravenous; conditions: in vivo; summary of the method: as §3
[19] = tested on: Canis familiaris; assay: Oral bioavailability in dog at 0.5 mg/kg, iv; assay type: ADME, organism-based, Canis lupus familiaris; conditions: in vivo; summary of the method: as §3
[20] = tested on: MDCK; assay: Apparent permeability from apical to basolateral side of MDCK cells; assay type: ADME, cell-based, Canis lupus familiaris; conditions: dog
[21] = tested on: MDCK; assay: Apparent permeability from basolateral to apical side of MDCK cells; assay type: ADME, cell-based, Canis lupus familiaris; conditions: dog
[22] = tested on: Hepatocyte; assay: Metabolic stability in human hepatocytes assessed as glutathione conjugate formation; assay type: ADME, cell-based
Summary of the method: (§4)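 Reactive metabolite potential was assessed by looking for glutathione conjugates in rat or human hepatocyte incubations.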

[23] = tested on: Hepatocyte; assay: Metabolic stability in rat hepatocytes assessed as glutathione conjugate formation; assay type: ADME, cell-based; summary of the method: as §4
[24] = tested on: Liver microsomes; assay: Half life in human liver microsomes at 0.8 mg/mL protein concentration; assay type: ADME, Microsome
Summary of the method: (§5)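 Human liver microsomes at 0.8 mg/mL protein were used for half-life and microsomal protein binding. These in vitro data were used to predict human blood clearance.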

[25] = tested on: Liver microsomes; assay: Protein binding in human liver microsomes at 0.8 mg/mL protein concentration; assay type: ADME, Microsome; summary of the method: as §5
[26] = tested on: Rattus norvegicus; assay: Antihyperalgesic activity in orally dosed Sprague-Dawley rat model of complete Freund's adjuvant-induced inflammatory pain model assessed as reduction in mechanical allodynia measured 4 hrs post dose; assay type: functional
Summary of the method: (§6)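 CFA was injected subcutaneously into the plantar surface of the rat hind paw. Oral dosing at 0.1-10 mg/kg began 5 days post-injection, once mechanical paw withdrawal threshold had fallen. Mechanical allodynia was read as paw withdrawal threshold 4 h after dosing. n=8 rats per group; significance versus vehicle-treated groups at p<0.05.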

[27] = tested on: Rattus norvegicus; assay: Antihyperalgesic activity in Sprague-Dawley rat model of complete Freund's adjuvant-induced inflammatory pain model assessed as reduction in mechanical allodynia at 0.1 mg/kg, po measured 4 hrs post dose; assay type: functional, organism-based; design: dose 0.1 mg/kg; summary of the method: as §6
[28] = biological target: T4, Fatty-acid amide hydrolase 1 (Homo sapiens) (UniProt O00519); conditions: 10 uM
T4 sequence (whole entry): T1 sequence (O00519 whole entry)

[29] = biological target: T4, Fatty-acid amide hydrolase 1 (Homo sapiens); conditions: 100 uM
[30] = species on record: Mus musculus; assay: Inhibition of fluorophosphonate-reactive 55/65 kDa serine proteases in mouse liver soluble proteomes at 100 uM by competitive activity based protein profiling
Summary of the method: (§7)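 Competitive activity-based protein profiling of human or mouse liver soluble proteome. Proteome was treated with inhibitor at 10 or 100 μM, or DMSO, then labelled with FP-rhodamine. Serine hydrolases were resolved on gel and read by fluorescent gel imaging. Bands with reduced labelling intensity in the presence of inhibitor were scored as targets.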

[31] = species on record: Homo sapiens; assay: Inhibition of fluorophosphonate-reactive 55/65 kDa serine proteases in human liver soluble proteomes at 100 uM by competitive activity based protein profiling; summary of the method: as §7

Sequence of Cytochrome P450 2D6 (P10635 whole entry): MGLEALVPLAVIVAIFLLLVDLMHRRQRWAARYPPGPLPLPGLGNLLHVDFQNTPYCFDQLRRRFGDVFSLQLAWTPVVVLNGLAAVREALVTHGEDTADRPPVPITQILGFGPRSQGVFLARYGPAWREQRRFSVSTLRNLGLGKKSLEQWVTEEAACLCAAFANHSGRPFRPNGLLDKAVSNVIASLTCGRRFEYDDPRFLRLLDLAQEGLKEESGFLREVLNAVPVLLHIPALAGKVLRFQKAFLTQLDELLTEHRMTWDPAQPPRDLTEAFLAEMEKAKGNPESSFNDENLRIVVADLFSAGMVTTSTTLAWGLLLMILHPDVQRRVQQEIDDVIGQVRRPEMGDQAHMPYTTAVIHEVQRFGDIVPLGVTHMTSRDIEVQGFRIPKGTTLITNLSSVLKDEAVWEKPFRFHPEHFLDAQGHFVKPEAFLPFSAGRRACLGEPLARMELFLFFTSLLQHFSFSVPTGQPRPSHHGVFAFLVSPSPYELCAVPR

## O=C(Nc1cccnn1)N1CCC(=Cc2cccc(Oc3ccc(C(F)(F)F)cn3)c2)CC1
[1]
  IC50: 14500 nM
[2]
  IC50: 7.2 nM
[3]
  IC50: 7.4 nM
[4]
  inhibition: Active
[5]
  inhibition: Active
[6]
  inhibition: inactive
[7]
  inhibition: inactive
[8]
  Cmax: 256 ng/mL
[9]
  Tmax: 4 h
[10]
  clearance: 3 mL/min/kg
[11]
  Vd: 3.2 L/kg
[12]
  half-life: 14.3 h
[13]
  bioavailability: 88%
[14]
  Cmax: 240 ng/mL
[15]
  Tmax: 1 h
[16]
  clearance: 1.3 mL/min/kg
[17]
  Vd: 2.9 L/kg
[18]
  half-life: 35.2 h
[19]
  F: 58%
[20]
  permeability: 15.2 ×10⁻⁶ cm/s
[21]
  permeability: 20.2 ×10⁻⁶ cm/s
[22]
  Stability: Stable
[23]
  Stability: Stable
[24]
  t1/2: 1.75 h
[25]
  PB: 90%
[26]
  MED: 0.1 mg/kg
[27]
  inhibition: Active
[28]
  inhibition: Active
[29]
  inhibition: Active

## NC(=O)c1cccc(-c2cccc(OC(=O)NC3CCCCC3)c2)c1
[4]
  inhibition: Active
[5]
  inhibition: Active
[30]
  inhibition: Active
[31]
  inhibition: Active
[28]
  inhibition: Active
[29]
  inhibition: Active

From ChEMBL document CHEMBL1649098 (ACS Med Chem Lett, 2011)
